Experimental data from different studies.
Protocols differ between the studies behind these lines. pIC50: −log10 of the molar value. In brackets after ≈: the same amount, converted by molar mass.

Cc1cc2nc(C(=O)N3CCNCC3)cc(-c3ccccc3Cl)c2c(C)c1-c1ccncc1
MIC90 (Mycobacterium tuberculosis; microbial growth; H37RV): 10 µM (≈ 4.57 µg/mL)

CC(C)(C)c1nc(N2CCCCC2)c2ccccc2n1
pIC50 (Trypanosoma cruzi; parasite growth, imaging; U2OS; intracellular, amastigote): 4.67

Cc1ccc2nc(-c3ccc(Cl)cc3)cn2c1
EC90 (Trypanosoma cruzi; parasite growth; TULAHUEN; 6 days, intracellular, amastigote): > 5 µM

CCOC(=O)c1cc(-c2ccccc2)sc1NC(=O)c1c(F)c(F)c(F)c(F)c1F
MIC (Mycobacterium tuberculosis; microbial growth, resazurin; H37RV): > 200 µM

c1ccc(-c2nc(N3CCCC3)c3ccccc3n2)nc1
pIC50 (Trypanosoma cruzi; parasite growth, imaging; U2OS; intracellular, amastigote): 5.51

CCOC(=O)c1c(NC(=O)c2ccccc2)sc2c1CCN(C(=O)OC(C)(C)C)C2
MIC (Mycobacterium tuberculosis; microbial growth, resazurin; H37RV): > 200 µM

Cn1cc(-c2nc(N3CCC(c4ccccn4)C3)c3ccccc3n2)cn1 (stereo not drawn)
pIC50 (Trypanosoma cruzi; parasite growth, imaging; U2OS; intracellular, amastigote): 5.59

CC1=NN(CNC(=O)c2ccccc2)C(=O)C1=NNn1c(-c2ccccc2)nc2ccccc2c1=O
MIC (Monascus purpureus; microbial growth, broth dilution): 104 µM (≈ 49.8 µg/mL)

CC(C)(Nc1nc(-c2ccccn2)nc2ccccc12)c1ccccn1
pIC50 (Trypanosoma cruzi; parasite growth, imaging; U2OS; intracellular, amastigote): 5.85

O=C1NN=C(N=Cc2ccc(O)cc2O)C1=NNn1c(-c2ccccc2)nc2ccccc2c1=O
MIC (Monascus purpureus; microbial growth, broth dilution): 53.5 µM (≈ 25 µg/mL)

c1ccc(C2CCN(c3nc(-c4ccn[nH]4)nc4ccccc34)C2)nc1 (stereo not drawn)
pIC50 (Trypanosoma cruzi; parasite growth, imaging; U2OS; intracellular, amastigote): 4.84

CCN1CCc2c(sc(N)c2C(=O)NCc2ccccc2OC)C1
MIC (Mycobacterium tuberculosis; microbial growth, resazurin; H37RV): > 200 µM

CC1=NN(CNc2ccc(C(=O)O)cc2)C(=O)C1=NNn1c(-c2ccccc2)nc2ccccc2c1=O
MIC (Monascus purpureus; microbial growth, broth dilution): 101 µM (≈ 50 µg/mL)

c1ccc(-c2nc(N3CCC(c4ccccn4)C3)c3ccccc3n2)cc1 (stereo not drawn)
pIC50 (Trypanosoma cruzi; parasite growth, imaging; U2OS; intracellular, amastigote): 5.32

CC1=NN(CNc2c(O)c(S(=O)(=O)O)cc3ccccc23)C(=O)C1=NNn1c(-c2ccccc2)nc2ccccc2c1=O
MIC (Monascus purpureus; microbial growth, broth dilution): 41.8 µM (≈ 25 µg/mL)

CCOC(=O)c1c(NC(=O)c2c(F)c(F)c(F)c(F)c2F)sc2c1CCCC2
pIC50 (Mycobacterium tuberculosis; microbial growth, resazurin; H37RV): 4.89

O=C(N[C@@H](Cc1ccccc1)C(=O)c1nc2ccccc2s1)[C@H](Cc1ccccc1)NC(=O)N1CCOCC1
pIC50 (Trypanosoma cruzi; parasite growth; TULAHUEN; intracellular, amastigote): 4.76

Cc1cc2nc(C(=O)N3CCOCC3)cc(-c3ccccc3Cl)c2c(C)c1-c1ccncc1
MIC90 (Mycobacterium tuberculosis; microbial growth; H37RV): 15 µM (≈ 6.87 µg/mL)

CCCCNC(=O)c1c(N)sc2c1CCCC2
MIC (Mycobacterium tuberculosis; microbial growth, resazurin; H37RV): > 300 µM

NC(=O)c1cccc(-c2nc(N3CCC(c4ccccn4)C3)c3ccccc3n2)c1 (stereo not drawn)
pIC50 (Trypanosoma cruzi; parasite growth, imaging; U2OS; intracellular, amastigote): 5.03

CCOC(=O)c1c(NC(=O)c2c(F)c(F)c(F)c(F)c2F)sc2c1CCN(C(=O)OC(C)(C)C)C2
MIC (Mycobacterium tuberculosis; microbial growth, resazurin; H37RV; 7 days): > 100 µM

O=[N+]([O-])c1ccc(-c2nc3cccc(O)c3[nH]2)o1
MBC (Staphylococcus haemolyticus; microbial killing): 0.5 µg/mL (≈ 2.04 µM)

CCCCNC(=O)c1c(N)sc2c1CCN(CC)C2
pIC50 (Mycobacterium tuberculosis; microbial growth, resazurin; H37RV): < 3.52

CC1(C)S[C@@H]2[C@H](NC(=O)[C@H](N)c3ccccc3)C(=O)N2[C@H]1C(=O)O
inhibition (Plesiomonas shigelloides; microbial growth, agar dilution; 26.93 µM): 100%
